UPR CHOP act: activators of apoptotic CHOP UPR arm, primary screen, cell-based, CHO-CHOP luciferase reporter, luminescence, uHTS; UPR activation; percent of tunicamycin response over DMSO baseline; activation, % at 10 µM; 330,000 compounds, 0.34% hits;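 active means at 10 µM dose, activation of 40% or more, normalized to positive control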;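 further: 100% = tunicamycin at 10 µg/mL and 0% = DMSO alone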
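Dosing – one dose, 10 µM in 0.5% DMSO · System – CHO-CHOP cells, stable luciferase reporter of PERK-eIF2a-CHOP signalling · Input – 500 cells/well · Control set – tunicamycin 10 µg/mL final as positive, DMSO-only wells as negative · Timing – 6 h compound treatment, 37 °C · Measure – % activation vs tunicamycin · Technique – luminescence read with Steady-Glo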
CHOP inhibitor: inhibitors of CHOP promoter induction, primary screen, cell-based, unfolded protein response, luciferase reporter; CHO-K1 CHOP-promoter luciferase, tunicamycin-induced, 15-18 h; inhibition, % at 10 µM; 220,000 compounds, 3.8% hits;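 active means compounds that reduced the stress-induced luciferase reporter signal by more than about 70% of percent inhibition, limit read from the data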;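 further: 0% = tunicamycin plus vehicle and 100% = wells without tunicamycin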
GAA850 FXN act: FXN promoter activators, primary screen, cell-based, luciferase luminescence, HEK293 lucGAA850 | activation, % at 6 µM | 360,000 compounds, 0.56% hits | HEK293 lucGAA850 FXN promoter luciferase reporter, 24 h; percent of 10 µM SAHA response;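 active means activation above the average of all compounds screened plus 3 SD, cutoff fixed separately per campaign, cut at about 7.5% in these data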;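 further: 0% = DMSO wells and 100% = 10 µM SAHA wells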
XBP1 UPR activ: activators of adaptive XBP1 UPR arm, primary screen, cell-based, CHO-XBP1 luciferase reporter, luminescence, uHTS. 330,000 compounds, 0.33% hits. IRE1-XBP1 UPR activation; percent of tunicamycin response, DMSO as zero. activation, % at 20 µM;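 active means versus positive control, 20 µM dose yields 30% or more activation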;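 further: 100% = tunicamycin at 10 µg/mL and 0% = DMSO only wells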
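Material: CHO-XBP1 cells stably carrying IRE1-XBP1-driven luciferase reporter | Medium: F12 with 10% serum | Compound dosing: 20 µM single concentration, DMSO 1% | Incubation: Overnight seeding at 37 °C, 6 h compound treatment at 37 °C | Detection: Steady-Glo luminescence read | Read-out basis: % activation of reporter signal versus tunicamycin and DMSO controls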
CHOP inh conf: retest of CHOP induction inhibitors, confirmation, cell-based; shares compounds with CHOP inhibitor; CHO-CHOP promoter luciferase reporter, tunicamycin-induced, luminescence; inhibition, % at 10 µM; 2,100 compounds, 45% hits; AID 504437, 2011;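 active means mean of three repeat readings of reporter signal inhibition above a set limit, cut at about 70% in these data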;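 further: 0% = tunicamycin plus vehicle and 100% = wells lacking tunicamycin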
Starred values were filed as active, the others as inactive. Shown is part of a subset that was picked to be rich in hits.

Results for O/C(=C\c1nc2ccccc2[nH]1)c1cccs1 ?
UPR CHOP act: 8.2; GAA850 FXN act: 2.4; XBP1 UPR activ: 2.5

Results for CCCOC(=O)c1ccc(Oc2cn[nH]c2-c2ccc(OC)cc2O)cc1 ?
UPR CHOP act: -2.7; CHOP inhibitor: 106.4*; GAA850 FXN act: 0.4; XBP1 UPR activ: -5.6; CHOP inh conf: 115.8*

How did O=C1Nc2ccc(Br)cc2C1(O)c1ccccc1 (configuration not stated) do in these assays?
UPR CHOP act: 0.5; GAA850 FXN act: -1.5; XBP1 UPR activ: 0.7

What do the screens show for `O=C(CN(C(=O)CSc1nc2ccccc2o1)c1ccccc1)NC1CCCCC1`?
UPR CHOP act: -1.7; CHOP inhibitor: 38.9; GAA850 FXN act: 0.3; XBP1 UPR activ: -2.8

How did CCN1CCN(c2nnc(-c3ccccc3)c3ccccc23)CC1 do in these assays?
UPR CHOP act: 1.2; GAA850 FXN act: 1.2; XBP1 UPR activ: -7.0

What do the screens show for `COc1cccc(C(O)c2ncc(-c3ccccc3Cl)[nH]2)c1` (configuration not stated)?
GAA850 FXN act: 1.0

How did CSc1nnc(CCCCCNC(=O)OC(C)(C)C)o1 do in these assays?
UPR CHOP act: 0.0; CHOP inhibitor: -7.3; GAA850 FXN act: 0.4; XBP1 UPR activ: 1.4

Results for O=C(Nc1ccc(C(O)(C(F)(F)F)C(F)(F)F)cc1)c1ccc(Cl)c([N+](=O)[O-])c1 ?
UPR CHOP act: 3.3; CHOP inhibitor: 107.2*; GAA850 FXN act: 1.1; XBP1 UPR activ: 2.8; CHOP inh conf: 117.4*

How did Cc1ccc(NCc2n[nH]c(=S)n2Cc2ccccc2)cc1Cl do in these assays?
CHOP inhibitor: 99.8*; GAA850 FXN act: 3.6; CHOP inh conf: -44.6

What do the screens show for `COc1cc(Br)cc(/C=N/NC(=O)Cc2ccc(C(F)(F)F)cc2[N+](=O)[O-])c1O`?
UPR CHOP act: 0.0; CHOP inhibitor: 26.1; GAA850 FXN act: -1.2; XBP1 UPR activ: -2.3

Results for COc1ccc(C(=O)N2CCC(C)(C(=O)NS(=O)(=O)C3CC3)C2)cc1 (configuration not stated) ?
GAA850 FXN act: 0.4

Results for CCOC(=O)c1c(-c2ccccc2)oc2ccc(O)c(CN3CCOCC3)c12 ?
UPR CHOP act: -0.6; CHOP inhibitor: 109.3*; GAA850 FXN act: -1.7; XBP1 UPR activ: -1.8; CHOP inh conf: 95.8*

How did Cc1ccc(CSc2nc3ccncc3n2CC(=O)Nc2cc(C)cc(C)c2)cc1 do in these assays?
UPR CHOP act: 4.7; CHOP inhibitor: 96.2*; GAA850 FXN act: 4.5; XBP1 UPR activ: -0.7; CHOP inh conf: 25.5

How did C[C@H]1CN([C@@H](C)CO)C(=O)CCCn2cc(nn2)CO[C@@H]1CN(C)S(=O)(=O)c1ccc(C#N)cc1 do in these assays?
GAA850 FXN act: -1.2

How did CCCCNC(=O)C1(C)CCN1C(=O)c1cccc2c1OCCO2 (configuration not stated) do in these assays?
GAA850 FXN act: -0.5

What do the screens show for `COc1ccc(/C=C2\C(=O)NC(=S)N2C(=O)c2ccc(F)cc2)cc1`?
CHOP inhibitor: 97.3*; GAA850 FXN act: -0.2; CHOP inh conf: 25.9

What do the screens show for `N#C/C(=C/c1ccc(N2CCCCCC2)o1)c1cccc(F)c1`?
UPR CHOP act: 12.5; CHOP inhibitor: 104.0*; GAA850 FXN act: 5.6; XBP1 UPR activ: 2.5; CHOP inh conf: 27.5

How did CCCCC(=O)N(C)c1c(CC)nc2c(OCc3ccccc3C)cccn12 do in these assays?
GAA850 FXN act: -4.0

How did COc1ccc(-c2[nH]ncc2/C=C(/C#N)C(=O)NC2CCCCCC2)cc1 do in these assays?
UPR CHOP act: 0.8; CHOP inhibitor: 99.0*; GAA850 FXN act: -2.5; XBP1 UPR activ: 2.5; CHOP inh conf: 81.7*

What do the screens show for `CCc1ccc(CN(C)Cc2c(C(=O)N3CCOCC3)nc3c(C)cccn23)nc1`?
GAA850 FXN act: 0.7

How did O=C(CCl)Nc1cccc(Oc2ccccc2)c1 do in these assays?
UPR CHOP act: 7.0; CHOP inhibitor: 106.8*; GAA850 FXN act: -4.0; XBP1 UPR activ: -5.0; CHOP inh conf: -201.5

How did O=C1c2ccccc2C(=O)C1c1nccc2ccccc12 do in these assays?
UPR CHOP act: -8.2; CHOP inhibitor: 106.4*; GAA850 FXN act: 4.5; XBP1 UPR activ: -12.0; CHOP inh conf: 104.0*

How did O=C(NCc1ccc(Cl)nc1)c1csc([C@@H]2C[C@H](O)[C@@H](CO)O2)n1 do in these assays?
GAA850 FXN act: 2.3

How did O=C(CN1C(=O)c2ccccc2S1(=O)=O)c1ccc2c(c1)OCCCO2 do in these assays?
UPR CHOP act: -10.5; CHOP inhibitor: 104.1*; GAA850 FXN act: -13.4; XBP1 UPR activ: -11.0; CHOP inh conf: 120.9*

Results for CC(N)c1csc(Nc2cc(Oc3ccccc3)ncn2)n1 (configuration not stated) ?
GAA850 FXN act: 0.9

What do the screens show for `Cc1ccccc1C(=O)Nc1ccc(C(=O)NNC(=O)CCCOc2ccc(Cl)cc2Cl)cc1`?
UPR CHOP act: -0.3; CHOP inhibitor: 112.5*; GAA850 FXN act: -1.7; XBP1 UPR activ: -4.0; CHOP inh conf: 5.9

What do the screens show for `CN1C(=O)[C@H]2[C@@H](c3ccc(C(F)(F)F)cc3)N[C@]3(CCCN(Cc4ccc(C(F)(F)F)cc4)C3=O)[C@H]2C1=O`?
GAA850 FXN act: -1.8

How did O=c1[nH]c2ccccc2nc1/C=C/c1ccccc1 do in these assays?
UPR CHOP act: 4.3; CHOP inhibitor: 10.9; GAA850 FXN act: 3.4; XBP1 UPR activ: 0.8

Results for COc1ccc(Nc2nc(N)nc(COc3ccc(OC)cc3)n2)cc1 ?
UPR CHOP act: 2.7; CHOP inhibitor: 18.2; GAA850 FXN act: 1.2; XBP1 UPR activ: 1.5

Results for Cc1nnc(SC(C)C(=O)Nc2ccc(S(=O)(=O)N3CCCCC3)cc2)s1 (configuration not stated) ?
UPR CHOP act: 1.0; CHOP inhibitor: 100.1*; GAA850 FXN act: 0.8; XBP1 UPR activ: -2.9; CHOP inh conf: 12.4

What do the screens show for `Cc1nn(Cc2ccc(Cl)cc2Cl)c(C)c1NC(=O)Cn1nc([N+](=O)[O-])c(Cl)c1C`?
UPR CHOP act: 0.8; CHOP inhibitor: 100.1*; GAA850 FXN act: 4.7; XBP1 UPR activ: 10.6; CHOP inh conf: 32.6

How did CCOC(=O)c1ccc(NC(=O)CSc2nnc(CCc3ccc(C)o3)n2-c2ccccc2)cc1 do in these assays?
UPR CHOP act: -0.4; CHOP inhibitor: 103.1*; GAA850 FXN act: -3.0; XBP1 UPR activ: -0.9; CHOP inh conf: 58.0

How did CCOC(=O)N(C)c1c(CC)nc2c(OCc3ccccc3OC)cccn12 do in these assays?
GAA850 FXN act: -0.6

Source: PubChem
